Results on 5 compounds are retold here after ChEMBL document CHEMBL4033611, “Chlorinated Dehydrocurvularins and Alterperylenepoxide A from Alternaria sp. AST0039, a Fungal Endophyte of Astragalus lentiginosus” (J Nat Prod, 2017).

One test has as its system MCF7. The experiment in a line: Cytotoxicity against human MCF7 cells after 72 hrs by resazurin/AlamarBlue dye-based fluorescence assay. In kind it is functional, cell-based. Conditions: MCF7, 72 h. In outline: (§1)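 Serial dilutions of compound or DMSO vehicle added to triplicate wells in RPMI-1640 with 10% FBS, 72 h at 37 °C. Resazurin (AlamarBlue) dye then added at 1:10 dilution, 4 h more at 37 °C, fluorescence read at Ex/Em 560/590. Mean fluorescence per well compared with DMSO-treated wells as relative viable cell number; doxorubicin positive control.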
For orientation: Resazurin is reduced to fluorescent resorufin, in cell work by metabolically active cells.

Another test concerns NCI-H460. Put plainly: Cytotoxicity against human NCI-H460 cells after 72 hrs by resazurin/AlamarBlue dye-based fluorescence assay. In kind it is functional, cell-based. As to conditions: NCI-H460, 72 h. A digest of the protocol:
as §1

In the next test the test system is SF-268. The experiment in a line: Cytotoxicity against human SF268 cells after 72 hrs by resazurin/AlamarBlue dye-based fluorescence assay. The format is functional, cell-based. Conditions: SF-268, 72 h. A digest of the protocol: as §1
In another test the test system is PC-3M. The experiment in a line: Cytotoxicity against human PC3M cells after 72 hrs by resazurin/AlamarBlue dye-based fluorescence assay. The format is functional, cell-based. In outline: as §1
In the next test the test system is MDA-MB-231. Put plainly: Cytotoxicity against human MDA-MB-231 cells after 72 hrs by resazurin/AlamarBlue dye-based fluorescence assay. As to conditions: MDA-MB-231, 72 h. The format is functional, cell-based. A digest of the protocol:
as §1

Test [1] concerns Fibroblast. Put plainly: Induction of heat-shock response in mouse fibroblasts harboring reporter construct encoding enhanced green fluorescent protein at 5 uM after overnight incubation by fluorescence assay. The format is functional, cell-based. A digest of the protocol:
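Stably transfected reporter fibroblasts (EGFP driven by a minimal consensus heat-shock element) were seeded at 20 000 cells/well and left to attach overnight. Serial 2-fold dilutions of compound were added in triplicate, with DMSO vehicle (≤0.1%) as the negative control. After overnight incubation the cells were rinsed and read in PBS at Ex 485/Em 525 nm. Mean fluorescence ± SD was expressed relative to DMSO.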

Test [2] has as its target Transitional endoplasmic reticulum ATPase (Homo sapiens) (UniProt P55072). The experiment in a line: Inhibition of p97 in human MDA-MB-231 cells assessed as UPR activation by measuring increase in CHOP protein levels up to 20 uM after 8 hrs by Western blot analysis. In kind it is cell-based. A digest of the protocol: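 MDA-MB-231 cells were treated for 8 h in DMEM with 10% FBS, then harvested in SDS sample buffer, sonicated and cleared. Lysates were run on 4–20% SDS-PAGE and transferred to nitrocellulose. Blots were blocked in 5% milk and probed for CHOP, XBP1s and ATF4 (1:1000), with β-actin as loading control. Detection was by chemiluminescence. DMSO served as negative control, with CB-5083 (1.0 μM) and MG132 (5.0 μM) as comparators.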
For orientation: In western blotting, separated proteins are transferred to a membrane and probed.

The species named for test [3] is Homo sapiens. Put plainly: Inhibition of proteasome in human MDA-MB-231 cells assessed as increase in CHOP protein levels at 5 uM after 8 hrs by Western blot analysis. The format is cell-based. A digest of the protocol: (§2)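 Cells treated for 8 h in DMEM with 10% FBS, with DMSO negative control, CB-5083 (1.0 μM) positive control and MG132 (5.0 μM) comparator. Lysed by sonication in SDS sample buffer and run on 4–20% SDS-PAGE. Immunoblotted with anti-XBP1s, ATF4, CHOP (1:1000) and β-actin loading control, then HRP secondaries (1:3000) and chemiluminescence.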

Test [4] is filed under the species Homo sapiens. The experiment in a line: Inhibition of proteasome in human MDA-MB-231 cells assessed as increase in CHOP protein levels up to 20 uM after 8 hrs by Western blot analysis. In kind it is cell-based. A digest of the protocol: as §2
The test system of test [5] is Fibroblast. Put plainly: Induction of heat-shock response in mouse fibroblasts harboring reporter construct encoding enhanced green fluorescent protein at 1.25 to 5 uM after overnight incubation by fluorescence assay. In kind it is functional, cell-based. In outline:
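Reporter fibroblasts carry EGFP driven by a minimal consensus heat-shock element. Seeded at 20 000 cells/well and attached overnight. Serial 2-fold dilutions added in triplicate, with DMSO (≤0.1%) as negative control and monocillin I as positive control. Incubated overnight, rinsed with PBS, fluorescence read at 485/525 nm. Reported as mean ± SD of triplicates, also as a percentage of the DMSO control; three independent experiments.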

Test [6] is filed under the species Homo sapiens. Put plainly: Inhibition of proteasome in human MDA-MB-231 cells assessed as increase in XBP1 protein levels up to 20 uM after 8 hrs by Western blot analysis. In kind it is cell-based. In outline:
as §2

For test [7], the species on record is Homo sapiens. The experiment in a line: Inhibition of proteasome in human MDA-MB-231 cells assessed as UPR activation by measuring increase in ATF4 protein levels up to 20 uM after 8 hrs by Western blot analysis. The format is cell-based. A digest of the protocol:
as §2

The source made the active and inactive calls. The rule behind the calls is not given here. Peptide text beside a SMILES is read from it. * marks the point of attachment. Cbz = O=C(OCc1ccccc1)* Some results are limits rather than exact numbers.

Sequence of Transitional endoplasmic reticulum ATPase (Homo sapiens) (P55072 2-806 limits assumed): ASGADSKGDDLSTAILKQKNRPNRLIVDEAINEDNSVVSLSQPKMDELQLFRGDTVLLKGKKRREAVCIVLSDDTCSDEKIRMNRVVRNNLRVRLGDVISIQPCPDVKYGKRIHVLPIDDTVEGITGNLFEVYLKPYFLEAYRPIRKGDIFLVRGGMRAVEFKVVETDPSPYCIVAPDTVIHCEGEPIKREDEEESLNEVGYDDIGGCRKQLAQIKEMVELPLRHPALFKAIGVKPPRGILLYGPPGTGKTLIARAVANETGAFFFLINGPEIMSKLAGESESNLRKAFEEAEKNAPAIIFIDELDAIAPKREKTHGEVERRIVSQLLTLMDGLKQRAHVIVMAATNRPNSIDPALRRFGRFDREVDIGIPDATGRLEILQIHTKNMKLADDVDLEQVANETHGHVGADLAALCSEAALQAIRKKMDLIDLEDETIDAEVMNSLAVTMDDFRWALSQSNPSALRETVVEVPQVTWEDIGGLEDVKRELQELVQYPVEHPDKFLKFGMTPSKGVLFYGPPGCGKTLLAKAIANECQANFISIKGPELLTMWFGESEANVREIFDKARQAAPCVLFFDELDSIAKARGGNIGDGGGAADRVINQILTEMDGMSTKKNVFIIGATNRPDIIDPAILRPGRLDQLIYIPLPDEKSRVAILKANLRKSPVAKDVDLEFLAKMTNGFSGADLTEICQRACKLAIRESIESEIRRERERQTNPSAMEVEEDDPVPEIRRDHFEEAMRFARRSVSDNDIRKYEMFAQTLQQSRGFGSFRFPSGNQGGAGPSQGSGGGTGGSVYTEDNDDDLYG

As a reminder, the IC50 is the point on the concentration scale where inhibition reaches its midpoint. A lower IC50 goes with higher potency. As for `C[C@H]1CCC/C=C/C(=O)c2c(cc(O)c(Cl)c2O)CC(=O)O1`, the IC50 is 1990 nM in the test with MCF7; 1450 nM in the test on NCI-H460; 1.41 µM with SF-268; 1710 nM in the test with PC-3M; 2950 nM in the test with MDA-MB-231. The result with Fibroblast [1] was Active.

For the compound `C[C@H]1CCC/C=C/C(=O)c2c(O)c(Cl)c(O)c(Cl)c2CC(=O)O1`, the inhibition result in [2] is “Active”. Moreover, the result with Fibroblast [1] was Active.

With `CC(C)C[C@@H](C=O)NC(=O)[C@H](CC(C)C)NC(=O)[C@H](CC(C)C)NC(=O)OCc1ccccc1` (Cbz-Leu-Leu-Leu-aldehyde), the inhibition entry in the test listed under Homo sapiens [3] is “Active”.

For the compound `C[C@H]1CCC/C=C/C(=O)c2c(O)cc(O)cc2CC(=O)O1` [DEHYDROCURVULARIN], the inhibition result in the test filed under Homo sapiens [4], in the test listed under Homo sapiens [6] and in the test filed under Homo sapiens [7] was “Active” in each case. The outcome in the test on Fibroblast [5] was Active. Besides, the IC50 in the test with NCI-H460 was 3570 nM; in the test with SF-268 it was 4.73 µM; in the test on PC-3M it was 4510 nM; in the test on MDA-MB-231, above 5000 nM.

In turn, `COc1cccc2c1C(=O)c1c(O)c3c(c(O)c1C2=O)C[C@@](O)(C(=O)CO)C[C@@H]3O[C@H]1C[C@H](N)[C@H](O)[C@H](C)O1` [DOXORUBICIN] came in with an IC50 in the test with PC-3M of 240 nM.
